Screening data deposited in PubChem by several laboratories.
GSTO1 counter: inhibitors of recombinant GSTO1, primary screen, counter-screen for RBBP9 inhibitor project, biochemical, fluorescence polarization; AID 1974, 2009; 300,000 tested, 1.1% active; inhibition, % at 5.96 µM; activity-based probe fluorescence polarization; Glutathione S-transferase omega-1 (Homo sapiens), P78417;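 active = inhibition above the campaign mean inhibition plus 3 SD, cut at about 35% in these data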;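 also: 0% = GSTO1-1 with DMSO and 100% = wells lacking GSTO1-1 enzyme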
PP1 inh: PP1-alpha phosphatase inhibitors, primary screen, counter-screen for PP5 inhibitor project, biochemical, fluorescence, OMFP substrate, single point; Serine/threonine-protein phosphatase PP1-alpha catalytic subunit (Homo sapiens), P62136; purified PP1alpha; inhibition, % at 6.7 µM; 320,000 tested, 0.9% active;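 active = inhibition above the mean inhibition of all tested compounds plus 3 SD, computed separately for each screening campaign, cut at about 15% in these data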
PP5 primary: PP5 phosphatase inhibitors, primary screen, biochemical, fluorescence; Serine/threonine-protein phosphatase 5 (Homo sapiens), P53041; purified PP5c, OMFP substrate fluorescence; inhibition, % at 6.7 µM; 320,000 tested, 0.18% active;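 active = inhibition above the campaign's mean inhibition across all tested compounds plus 3 SD, cut at about 9.5% in these data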;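 also: 0% = DMSO only and 100% = 100 µM cantharidin control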
Target sequence (P53041 whole entry, looked up): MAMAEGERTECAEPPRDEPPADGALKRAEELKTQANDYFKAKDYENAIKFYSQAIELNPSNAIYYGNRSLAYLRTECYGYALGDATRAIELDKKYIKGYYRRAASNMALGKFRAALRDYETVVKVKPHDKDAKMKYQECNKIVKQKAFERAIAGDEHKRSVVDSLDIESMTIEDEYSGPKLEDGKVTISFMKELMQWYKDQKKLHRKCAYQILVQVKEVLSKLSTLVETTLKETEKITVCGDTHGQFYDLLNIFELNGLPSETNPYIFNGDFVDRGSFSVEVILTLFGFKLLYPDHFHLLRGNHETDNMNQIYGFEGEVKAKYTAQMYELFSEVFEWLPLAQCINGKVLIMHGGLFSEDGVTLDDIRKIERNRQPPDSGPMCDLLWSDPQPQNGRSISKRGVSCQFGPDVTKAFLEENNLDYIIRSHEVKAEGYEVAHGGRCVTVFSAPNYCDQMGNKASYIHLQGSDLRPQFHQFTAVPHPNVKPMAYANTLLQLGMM
Apaf-1 inh: inhibitors of human Apaf-1 apoptosome, primary screen, biochemical, DEVD-Rh110 fluorescence, uHTS | Apoptotic protease-activating factor 1 (Homo sapiens), O14727 | reconstituted apoptosome caspase-3 activity | inhibition, % at 20 µM | 330,000 tested, 0.71% active | AID 489030, 2010; active = inhibition of at least 40% at 20 µM;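 also: plate controls were DMSO wells for no effect and DEVD-CHO caspase inhibitor wells for full effect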
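Material: reconstituted apoptosome with Apaf-1, cytochrome c, caspase-9, procaspase-3, dATP / Buffer or medium: pH 7.5 Hepes buffer with CHAPS, BSA, DTT / Also added: cytochrome c with DEVD-Rh110 / Schedule: compound with Apaf-1, dATP, procaspase-3 30 min, then 50 min reaction, room temperature / Technique: rhodamine 110 fluorescence at Ex 480/Em 540 nm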
TDP2 absorb: human TDP2 enzyme inhibitors, primary screen, biochemical, epi absorbance, recombinant enzyme. T5PNP hydrolysis, p-nitrophenol absorbance 415 nm. inhibition, % at 12.8 µM. 370,000 tested, 0.34% active. AID 720702, 2013;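 active = inhibition above the mean of all tested compounds plus 3 SD, set per campaign, cut at about 25% in these data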;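 also: 0% = DMSO with enzyme and 100% = buffer with substrate but no TDP2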
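Evaluation: % inhibition relative to enzyme-containing and enzyme-free wells. Material: recombinant human TDP2. Benchmarks: enzyme-free and DMSO wells. Timing: enzyme reaction with compound for 2 h at 37 °C. Compound dosing: 12.8 µM only. Measured by: p-Nitrophenol epi absorbance. Reagent: T5PNP substrate at 5 mM, a TopII-DNA adduct mimic. Replication: single well per compound.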
* marks the source's active call; other numbers are inactive results. Shown are actives, neighbours in structure and some others; about 2.1% of the full set was active somewhere.

How did CCCCCCCCN1C(=O)[C@@H](CC(=O)N2CCOCC2)C[C@@]2(C(=O)OC)C1=C[C@H](COCc1ccccc1)O[C@@H]2C do in these assays?
TDP2 absorb: 3.0

Results for Oc1ccc(/C=N/N2CCOCC2)c(O)c1O ?
GSTO1 counter: 37.8*; PP1 inh: 3.7; PP5 primary: 1.6; Apaf-1 inh: 21.2; TDP2 absorb: -0.1

What do the screens show for `O=c1oc2c(-c3ccc([N+](=O)[O-])cc3)cc(O)cc2s1`?
GSTO1 counter: 78.3*; PP1 inh: 2.5; PP5 primary: 0.9; Apaf-1 inh: 5.9; TDP2 absorb: 17.8

What do the screens show for `Cc1cc(NC(=S)N(Cc2ccc(Br)cc2)Cc2ccc(C(=O)O)cc2)ccc1Cl`?
GSTO1 counter: -32.4; PP1 inh: 15.9*; PP5 primary: 4.8; Apaf-1 inh: 20.0; TDP2 absorb: -7.5

How did Cc1ccc(C(=O)CSc2nc(-c3ccccc3)ccc2C#N)cc1 do in these assays?
GSTO1 counter: 4.8; PP1 inh: -1.6; PP5 primary: 1.1; Apaf-1 inh: 9.6; TDP2 absorb: -4.5

What do the screens show for `Nc1c(S(=O)(=O)c2cccs2)c2nc3ccccc3nc2n1CCc1ccccc1`?
GSTO1 counter: 0.5; PP1 inh: 3.7; PP5 primary: 3.6; Apaf-1 inh: 70.8*; TDP2 absorb: -0.2

What do the screens show for `CC(=O)N1CCCN(S(=O)(=O)c2ccc3c(c2)oc(=O)n3C)CC1`?
TDP2 absorb: 7.5

Results for COc1ccc2cc1Oc1ccc(cc1)C[C@H]1c3c(cc(OC)c4c3Oc3c(ccc5c3[C@H](C2)N(C)CC5)O4)CCN1C ?
Apaf-1 inh: 59.5*

Results for Cn1c(=O)c(C(=O)COC(=O)c2cc(-c3ccco3)nc3ccccc23)c(N)n(Cc2ccccc2)c1=O ?
GSTO1 counter: -4.1; PP1 inh: 19.1*; PP5 primary: 1.2; Apaf-1 inh: -0.6

Results for CCOC(=O)CC[C@@H]1CC[C@]2(CCCN(C(=O)c3ccno3)C2)O1 ?
TDP2 absorb: 1.4

Results for Cc1cccc(NC(=O)CNC(=O)[C@@H](Cc2ccccc2)NC(=O)[C@H]2O[C@@H](n3ccc(N)nc3=O)[C@H](O)[C@@H]2O)c1C ?
TDP2 absorb: 3.5

Results for CCCCC(=O)N[C@H]1CC[C@@]23CCCN2C(=O)CCC[C@H]3[C@H]1C ?
TDP2 absorb: 3.3

Results for N#Cc1c(=O)c2nc(NCc3ccccc3)ncc2n2ccccc12 ?
GSTO1 counter: 20.9; PP1 inh: 1.9; PP5 primary: 1.1; Apaf-1 inh: 15.7; TDP2 absorb: 10.4

How did Cc1ccc(C(=O)NC(=C(Cl)Cl)S(=O)(=O)c2ccccc2)cc1 do in these assays?
GSTO1 counter: 39.3*; PP1 inh: -0.5; PP5 primary: 0.9; Apaf-1 inh: -6.8; TDP2 absorb: -2.4

Results for CCCCn1c(-c2ccc(Cl)c(Cl)c2)nc2cc3[nH]c(=O)c(C(C)C)nc3cc21 ?
GSTO1 counter: 0.5; PP1 inh: 15.8*; PP5 primary: 4.3; Apaf-1 inh: 30.1; TDP2 absorb: 4.5

Results for CCOC(=O)C1CCN(C(=O)C(C)(C)NC(=O)Nc2ccc(N(C)C)cc2)CC1 ?
TDP2 absorb: -0.7

How did Cc1cccc(C)c1NC(=O)C(CCc1ccccc1)N1CCN(CCN(C)C)CC1 (centres undefined) do in these assays?
TDP2 absorb: -3.8

What do the screens show for `Cc1ccc2nc(-c3cccc(Cl)c3)c(Cc3ccccc3C(F)(F)F)n2c1`?
TDP2 absorb: 3.9

Results for Cc1cc(N2C(=O)C(O)=C(C(=O)c3ccco3)C2c2ccc(O)cc2)no1 (centres undefined) ?
GSTO1 counter: -0.7; PP1 inh: -4.5; PP5 primary: -0.5; Apaf-1 inh: 5.6; TDP2 absorb: 8.3

Results for O=C(OCC#CCSc1nnc(-c2ccccc2F)o1)c1ccc(F)cc1 ?
TDP2 absorb: 6.2

What do the screens show for `Cn1c(=O)c2c(nc(Cl)n2CCOc2ccccc2)n(C)c1=O`?
GSTO1 counter: -1.4; PP1 inh: 16.1*; PP5 primary: -1.3; Apaf-1 inh: -1.7; TDP2 absorb: 1.9

How did C/C(CC(=O)Nc1ccccn1)=N\NC(=O)C(=O)Nc1cccc(C)c1 do in these assays?
GSTO1 counter: 0.6; PP1 inh: 1.6; PP5 primary: 2.2; Apaf-1 inh: -9.0; TDP2 absorb: 2.2

Results for CCn1c(=S)sc2c(=O)n(CC(=O)NC(C)CCc3ccccc3)c(C)nc21 (centres undefined) ?
GSTO1 counter: 34.8*; PP1 inh: -1.4; PP5 primary: -1.3; Apaf-1 inh: 13.6; TDP2 absorb: 7.0

How did Cc1cc(NC(=O)CSc2nnc(-c3c[nH]c4ccccc34)n2-c2ccc(Cl)cc2)no1 do in these assays?
GSTO1 counter: -2.1; PP1 inh: 15.4*; PP5 primary: 0.6; Apaf-1 inh: 5.1; TDP2 absorb: -9.2

How did Cc1ccccc1CN1CCN(C(=O)[C@H]2O[C@@H](n3cnc(C(N)=O)n3)[C@H](O)[C@@H]2O)CC1 do in these assays?
TDP2 absorb: -1.6

How did CN(C)S(=O)(=O)c1cccc(NC(=S)Nc2cccc3cnccc23)c1 do in these assays?
TDP2 absorb: 28.1*

What do the screens show for `C#CCOCCOCCOCCNc1nc(N2CCN(C(=O)CCCCCCCCCCNC(=O)[C@@H](CCC(=O)O)n3cc(CCCCCN)nn3)CC2)nc(N2CCN(C(=O)CCCCCCCCCCNC(=O)[C@H](CO)n3cc(CCCCCN)nn3)CC2)n1`?
GSTO1 counter: 4.8; PP1 inh: 15.3*; PP5 primary: 1.7; Apaf-1 inh: 54.4*

What do the screens show for `COc1ccc(CNC(=S)Nc2cccc(OC)c2)cc1`?
GSTO1 counter: 0.9; PP1 inh: -2.3; PP5 primary: -10.3; Apaf-1 inh: 11.1; TDP2 absorb: 4.6

What do the screens show for `Nc1c(C(=O)Nc2ccc(Br)cc2)sc2nc(-c3ccco3)ccc12`?
GSTO1 counter: -0.1; PP1 inh: 16.0*; PP5 primary: 0.9; Apaf-1 inh: 25.5; TDP2 absorb: 1.1

Results for C#CCOCCOCCOCCNc1nc(N2CCN(C(=O)CCCCCCCCCCNC(=O)[C@H](CCCCN)n3cc(C)nn3)CC2)nc(N2CCN(C(=O)CCCCCCCCCCNC(=O)[C@@H]([C@H](C)O)n3cc(C)nn3)CC2)n1 ?
GSTO1 counter: -2.6; PP1 inh: 6.7; PP5 primary: 0.6; Apaf-1 inh: 54.4*
